Reference: ChEMBL document CHEMBL5724801, “EUbOPEN Chemogenomics Library - Multiplex” (2024)
Several values for one entry are separate records, joined by “and”; a condition that tells them apart may be missing. Equal entries are not always repeated.

What was measured:
[1] = system: Fibroblast; assay: Multiplex assay against human fibroblast; format: toxicity, cell-based
How it was run: (§1)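 Live cells carried four stains from seeding: Hoechst33342, BioTracker Green Microtubule Cytoskeleton Dye, MitoTracker Red and Annexin V Alexa Fluor 680. They were imaged on a CQ1 microscope at 37°C and 5% CO2 after compound addition. Using CellPathfinder machine-learning gating, cells were split into Hoechst high-intensity objects or normal cells, normal cells into healthy, pyknosed or fragmented nuclei, and pyknosed cells into mitotic or apoptotic; tubulin, mitochondrial-mass and membrane-permeability phenotypes are per cents of healthy-nucleus cells.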

[2] = system: U2OS; assay: Multiplex assay against U2OS; format: toxicity, cell-based; conditions: human; how it was run: as §1
[3] = 24 h, 10 µM, compound concentration 10 uM
[4] = 48 h, 1 µM, compound concentration 1 uM
[5] = 48 h, 10 µM, compound concentration 10 uM
[6] = 12 h, 1 µM, compound concentration 1 uM
[7] = 12 h, 10 µM, compound concentration 10 uM
[8] = 24 h, 1 µM, compound concentration 1 uM

## Nc1nc(CC(=O)Nc2ccc(CCNC[C@H](O)c3ccccc3)cc2)cs1 [MIRABEGRON]
[1]; [3]
  Population Apoptotic (%): 53% and 55%
  Population Fragmented Nuclei (%): 15% and 29%
  Population Healthy Nuclei (%): 75% and 48%
  Population Hoechst High Intensity Objects (%): 2% and 4%
  Population Membrane Permeable-Phenotype (%): 0% and 4%
  Population Mitochondria Different-Phenotype (%): 4% and 6%
  Population Mitotic Cells (%): 46% and 44%
  Population Normal (%): 97% and 95%
  Population Pyknosed Nuclei (%): 8% and 21%
  Population Tubulin-Different-Phenotype (%): 24% and 44%
  Total Cell Count: 181 and 131
[1]; [4]
  Population Apoptotic (%): 76% and 50%
  Population Fragmented Nuclei (%): 23% and 40%
  Population Healthy Nuclei (%): 60% and 52%
  Population Hoechst High Intensity Objects (%): 7% and 2%
  Population Membrane Permeable-Phenotype (%): 2% and 4%
  Population Mitochondria Different-Phenotype (%): 6% and 10%
  Population Mitotic Cells (%): 23% and 50%
  Population Normal (%): 92% and 97%
  Population Pyknosed Nuclei (%): 15% and 7%
  Population Tubulin-Different-Phenotype (%): 28% and 32%
  Total Cell Count: 176 and 195
[1]; [5]
  Population Apoptotic (%): 64% and 75%
  Population Fragmented Nuclei (%): 18% and 39%
  Population Healthy Nuclei (%): 74% and 48%
  Population Hoechst High Intensity Objects (%): 4% and 3%
  Population Membrane Permeable-Phenotype (%): 0% and 6%
  Population Mitochondria Different-Phenotype (%): 4% and 6%
  Population Mitotic Cells (%): 35% and 25%
  Population Normal (%): 95% and 96%
  Population Pyknosed Nuclei (%): 7% and 12%
  Population Tubulin-Different-Phenotype (%): 21% and 51%
  Total Cell Count: 194 and 132
[2]; [6]
  Population Apoptotic (%): 86% and 100%
  Population Fragmented Nuclei (%): 24% and 13%
  Population Healthy Nuclei (%): 62% and 74%
  Population Hoechst High Intensity Objects (%): 1% and 0%
  Population Membrane Permeable-Phenotype (%): 6% and 5%
  Population Mitochondria Different-Phenotype (%): 3% and 2%
  Population Mitotic Cells (%): 13% and 0%
  Population Normal (%): 98% and 99%
  Population Pyknosed Nuclei (%): 12%
  Population Tubulin-Different-Phenotype (%): 4% and 5%
  Total Cell Count: 240 and 107
[2]; [7]
  Population Apoptotic (%): 86% and 66%
  Population Fragmented Nuclei (%): 18% and 21%
  Population Healthy Nuclei (%): 70% and 71%
  Population Hoechst High Intensity Objects (%): 1% and 0%
  Population Membrane Permeable-Phenotype (%): 6% and 7%
  Population Mitochondria Different-Phenotype (%): 2% and 3%
  Population Mitotic Cells (%): 13% and 33%
  Population Normal (%): 98% and 99%
  Population Pyknosed Nuclei (%): 11% and 6%
  Population Tubulin-Different-Phenotype (%): 4% and 1%
  Total Cell Count: 319 and 136
[2]; [8]
  Population Apoptotic (%): 82% and 58%
  Population Fragmented Nuclei (%): 21% and 11%
  Population Healthy Nuclei (%): 70% and 79%
  Population Hoechst High Intensity Objects (%): 2% and 0%
  Population Membrane Permeable-Phenotype (%): 4% and 9%
  Population Mitochondria Different-Phenotype (%): 2% and 3%
  Population Mitotic Cells (%): 17% and 41%
  Population Normal (%): 97% and 99%
  Population Pyknosed Nuclei (%): 8% and 9%
  Population Tubulin-Different-Phenotype (%): 3% and 7%
  Total Cell Count: 289 and 125
[2]; [3]
  Population Apoptotic (%): 86% and 76%
  Population Fragmented Nuclei (%): 17% and 20%
  Population Healthy Nuclei (%): 75% and 71%
  Population Hoechst High Intensity Objects (%): 1%
  Population Membrane Permeable-Phenotype (%): 5% and 9%
  Population Mitochondria Different-Phenotype (%): 3% and 5%
  Population Mitotic Cells (%): 13% and 23%
  Population Normal (%): 98%
  Population Pyknosed Nuclei (%): 7%
  Population Tubulin-Different-Phenotype (%): 3% and 4%
  Total Cell Count: 405 and 167
[2]; [4]
  Population Apoptotic (%): 84% and 78%
  Population Fragmented Nuclei (%): 17% and 12%
  Population Healthy Nuclei (%): 72% and 74%
  Population Hoechst High Intensity Objects (%): 2%
  Population Membrane Permeable-Phenotype (%): 4% and 8%
  Population Mitochondria Different-Phenotype (%): 3%
  Population Mitotic Cells (%): 15% and 21%
  Population Normal (%): 97%
  Population Pyknosed Nuclei (%): 9% and 13%
  Population Tubulin-Different-Phenotype (%): 3% and 7%
  Total Cell Count: 394 and 179
[2]; [5]
  Population Apoptotic (%): 87% and 70%
  Population Fragmented Nuclei (%): 14%
  Population Healthy Nuclei (%): 74% and 78%
  Population Hoechst High Intensity Objects (%): 2%
  Population Membrane Permeable-Phenotype (%): 5% and 3%
  Population Mitochondria Different-Phenotype (%): 2% and 3%
  Population Mitotic Cells (%): 12% and 29%
  Population Normal (%): 97%
  Population Pyknosed Nuclei (%): 10% and 7%
  Population Tubulin-Different-Phenotype (%): 2% and 1%
  Total Cell Count: 534 and 232
